The values below come from ChEMBL document CHEMBL4049390, “Combination of amino acid/dipeptide with ligustrazine-betulinic acid as antitumor agents” (Eur J Med Chem, 2017).

Calls of active or inactive are those of the source. The rule behind the calls is not given here.

One test concerns BGC-823. The test is described as follows: Antiproliferative activity against human BGC823 cells after 72 hrs by MTT assay. It counts as functional, cell-based. Conditions: BGC-823, 72 h. The method, boiled down: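 MTT assay. Log-phase cells were seeded at 3×10^3 cells/well and left overnight, then exposed to serial dilutions of compound (DMSO solutions) for 72 h in RPMI 1640 with 10% heat-inactivated FBS at 37 °C, 5% CO2. MTT (5 mg/mL, 20 µL) was added for 4 h at 37 °C and the formazan dissolved in DMSO. A490 was read. % inhibition = (1 − sample OD/control OD)×100; IC50 is the 50% growth-inhibition concentration. Triplicates, n = 3 independent experiments.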
A general note: Tetrazolium dyes change colour on reduction, which living cells bring about.

Test [1] has as its system HepG2. In words: Induction of apoptosis in human HepG2 cells assessed as cell shrinkage at 1.5 uM after 72 hrs by Giemsa staining based fluorescent microscopic method. In kind it is functional. The method, boiled down: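 HepG2 cells were seeded at 4×10^3 cells/well in 6-well plates overnight, then treated at 1.5, 3 or 6 µM for 72 h. Cells were washed in PBS, fixed in cold methanol, stained with 6% Giemsa for 5 min, rinsed with water and dried. Morphology was examined microscopically at 200×, with apoptotic cells marked in representative fields.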

Test [2] has as its system HepG2. The test is described as follows: Induction of apoptosis in human HepG2 cells assessed as viable cells at 2 uM after 72 hrs by Annexin-V-FITC/propidium iodide staining based flow cytometry (reference value: 93.2%). In kind it is functional. Conditions: HepG2, 72 h, read-out: Activity.
For test [3], the system named is HepG2. The test is described as follows: Induction of apoptosis in human HepG2 cells assessed as late apoptotic cells at 2 uM after 72 hrs by Annexin-V-FITC/propidium iodide staining based flow cytometry (reference value: 2.6%). In kind it is functional. Background: A flow cytometer gives signals particle by particle.
The test system of test [4] is HepG2. The test is described as follows: Induction of apoptosis in human HepG2 cells assessed as late apoptotic cells at 3 uM after 72 hrs by Annexin-V-FITC/propidium iodide staining based flow cytometry (reference value: 2.6%). It counts as functional.
In test [5] the test system is HepG2. The test is described as follows: Induction of apoptosis in human HepG2 cells assessed as necrotic cells at 3 uM after 72 hrs by Annexin-V-FITC/propidium iodide staining based flow cytometry (reference value: 0.5%). In kind it is functional.
In test [6] the test system is HepG2. In words: Induction of apoptosis in human HepG2 cells assessed as early apoptotic cells at 4 uM after 72 hrs by Annexin-V-FITC/propidium iodide staining based flow cytometry (reference value: 3.7%). In kind it is functional.
Test [7] has as its system HepG2. The test is described as follows: Induction of apoptosis in human HepG2 cells after 72 hrs by Annexin-V-FITC/propidium iodide staining based flow cytometry. It counts as functional, cell-based.
In test [8] the test system is HepG2. In words: Induction of apoptosis in human HepG2 cells assessed as disruption of mitochondrial membrane potential by measuring mean fluorescence intensity after 72 hrs by Rh123 staining based flow cytometry. In kind it is functional, cell-based. The essentials:
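Mitochondrial potential: HepG2 cells (1×10^5/well, 6-well) were grown 24 h, then exposed at 2, 3 or 4 µM for 72 h. Cells were trypsinised, washed in cold PBS and loaded with 10 µg/mL rhodamine 123 for 30 min at 37 °C. After washing, flow cytometry was run (ex 488/em 530 nm); the read-out is mean fluorescence intensity.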

Test [9] concerns HepG2. In words: Induction of apoptosis in human HepG2 cells assessed as disruption of mitochondrial membrane potential by measuring mean fluorescence intensity at 4 uM after 72 hrs by Rh123 staining based flow cytometry (reference value: 26410). It counts as functional.

Turning to `C=C(C)[C@@H]1CC[C@]2(C(=O)OCc3nc(C)c(C)nc3C)CC[C@]3(C)[C@H](CC[C@@H]4[C@@]5(C)CC[C@H](OC(=O)[C@H](C)NC(=O)CNC)C(C)(C)[C@@H]5CC[C@]43C)[C@@H]12`, half-maximal inhibition in the test with BGC-823 (IC50) required 1.79 µM. Moreover, the result with HepG2 [1] was Active. Also, the viability at 2 µM with HepG2 [2] was 88%. The Activity was 4.8% in the test with HepG2 [3]; 6.5% with HepG2 [4]; 1.2% in the test with HepG2 [5]; 29.9% in the test with HepG2 [6]; “Dose-dependent effect” in the test on HepG2 [7]; “Dose-dependent effect” in the test on HepG2 [8]. Moreover, in the test with HepG2 [9], the Flu intensity is 2147.
